Assay results published in ChEMBL document CHEMBL1154183, “Structure-based optimization of potent and selective inhibitors of the tyrosine kinase erythropoietin producing human hepatocellular carcinoma receptor B4 (EphB4)” (J Med Chem, 2009).

Legend:
[1] = molecular target: Mitogen-activated protein kinase kinase kinase 11 (Homo sapiens) (UniProt Q16584); test: Inhibition of MLK3 assessed as remaining enzyme activity at 3 uM relative to DMSO
Method in brief: (§1)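 Radiometric kinase assay run robotically at room temperature for 30 min. Contained 10 mM magnesium acetate and [γ-33P]ATP (800 cpm/pmol) at 5, 20 or 50 μM, chosen per kinase to be at or below its ATP Km. Reactions were started with MgATP, stopped with orthophosphoric acid and spotted onto P81 filters. Result is mean % activity of duplicates at one inhibitor concentration versus DMSO control.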

Ephrin type-B receptor 4 [2] = molecular target: T1, Ephrin type-B receptor 4 (Homo sapiens, UniProt P54760); test: Inhibition of EphB4 by [gamma33-P]ATP based assay
T1 sequence (P54760 whole entry): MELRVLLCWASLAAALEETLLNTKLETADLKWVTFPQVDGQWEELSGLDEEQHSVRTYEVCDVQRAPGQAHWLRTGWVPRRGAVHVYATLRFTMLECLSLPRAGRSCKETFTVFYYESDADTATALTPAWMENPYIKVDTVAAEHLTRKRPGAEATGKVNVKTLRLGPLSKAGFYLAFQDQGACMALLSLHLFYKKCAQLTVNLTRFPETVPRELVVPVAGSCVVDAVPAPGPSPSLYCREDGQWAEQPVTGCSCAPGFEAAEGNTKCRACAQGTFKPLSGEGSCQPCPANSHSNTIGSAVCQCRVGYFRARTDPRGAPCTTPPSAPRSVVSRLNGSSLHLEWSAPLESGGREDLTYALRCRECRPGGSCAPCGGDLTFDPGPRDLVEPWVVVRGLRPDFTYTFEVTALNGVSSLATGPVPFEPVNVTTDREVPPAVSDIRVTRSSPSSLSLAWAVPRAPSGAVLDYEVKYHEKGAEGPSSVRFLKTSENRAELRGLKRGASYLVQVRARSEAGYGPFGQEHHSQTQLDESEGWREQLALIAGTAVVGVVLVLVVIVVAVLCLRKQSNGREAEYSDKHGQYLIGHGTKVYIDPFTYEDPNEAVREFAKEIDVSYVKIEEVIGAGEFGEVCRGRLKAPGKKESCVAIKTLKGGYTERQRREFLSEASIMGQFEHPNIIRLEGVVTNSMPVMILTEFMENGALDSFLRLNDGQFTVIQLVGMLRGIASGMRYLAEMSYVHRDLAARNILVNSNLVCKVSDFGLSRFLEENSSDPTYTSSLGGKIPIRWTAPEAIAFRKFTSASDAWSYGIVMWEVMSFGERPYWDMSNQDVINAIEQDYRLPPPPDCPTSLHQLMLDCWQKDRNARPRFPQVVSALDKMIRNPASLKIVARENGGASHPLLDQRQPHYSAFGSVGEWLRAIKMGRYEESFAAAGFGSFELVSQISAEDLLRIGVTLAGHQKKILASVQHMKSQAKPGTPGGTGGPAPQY

[3] = molecular target: Serine/threonine-protein kinase Nek2 (Homo sapiens) (UniProt P51955); test: Inhibition of NEK2alpha assessed as remaining enzyme activity at 3 uM relative to DMSO; method in brief: as §1
Sequence of Serine/threonine-protein kinase Nek2 (Homo sapiens) (P51955 whole entry): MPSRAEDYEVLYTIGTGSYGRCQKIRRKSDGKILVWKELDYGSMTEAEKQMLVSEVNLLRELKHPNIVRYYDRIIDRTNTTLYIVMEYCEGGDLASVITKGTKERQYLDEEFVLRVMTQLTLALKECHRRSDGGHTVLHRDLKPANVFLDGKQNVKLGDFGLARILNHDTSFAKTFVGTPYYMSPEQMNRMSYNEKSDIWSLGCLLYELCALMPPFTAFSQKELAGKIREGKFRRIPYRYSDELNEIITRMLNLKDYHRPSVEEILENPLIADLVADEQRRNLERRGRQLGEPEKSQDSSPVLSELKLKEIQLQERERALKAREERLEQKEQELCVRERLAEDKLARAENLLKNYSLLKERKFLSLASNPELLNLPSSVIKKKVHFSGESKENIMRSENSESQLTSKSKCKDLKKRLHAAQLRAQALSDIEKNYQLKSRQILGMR

[4] = molecular target: MAP kinase-activated protein kinase 2 (Homo sapiens) (UniProt P49137); test: Inhibition of MAPKAPK2 assessed as remaining enzyme activity at 3 uM relative to DMSO; method in brief: as §1
Sequence of MAP kinase-activated protein kinase 2 (Homo sapiens) (P49137 whole entry, looked up): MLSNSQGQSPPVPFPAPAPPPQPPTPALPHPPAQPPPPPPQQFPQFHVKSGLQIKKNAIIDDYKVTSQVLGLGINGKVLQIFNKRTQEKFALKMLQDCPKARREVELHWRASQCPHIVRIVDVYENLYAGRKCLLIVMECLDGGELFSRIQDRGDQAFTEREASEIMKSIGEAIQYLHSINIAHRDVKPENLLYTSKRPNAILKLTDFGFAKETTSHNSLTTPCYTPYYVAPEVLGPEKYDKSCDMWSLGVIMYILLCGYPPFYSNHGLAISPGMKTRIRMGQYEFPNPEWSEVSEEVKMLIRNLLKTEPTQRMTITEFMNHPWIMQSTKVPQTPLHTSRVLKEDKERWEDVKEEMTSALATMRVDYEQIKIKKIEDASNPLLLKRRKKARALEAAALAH

Ephrin type-B receptor 4 [5] = molecular target: T1, Ephrin type-B receptor 4; test: Inhibition of EphB4 assessed as blockade of synthetic substrate phosphorylation by FRET assay
[6] = Inhibition of PKA assessed as remaining enzyme activity at 3 uM relative to DMSO; method in brief: as §1
[7] = molecular target: MAP kinase-interacting serine/threonine-protein kinase 2 (Homo sapiens) (UniProt Q9HBH9); test: Inhibition of MNK2 assessed as remaining enzyme activity at 3 uM relative to DMSO; method in brief: as §1
Sequence of MAP kinase-interacting serine/threonine-protein kinase 2 (Homo sapiens) (Q9HBH9 whole entry, looked up): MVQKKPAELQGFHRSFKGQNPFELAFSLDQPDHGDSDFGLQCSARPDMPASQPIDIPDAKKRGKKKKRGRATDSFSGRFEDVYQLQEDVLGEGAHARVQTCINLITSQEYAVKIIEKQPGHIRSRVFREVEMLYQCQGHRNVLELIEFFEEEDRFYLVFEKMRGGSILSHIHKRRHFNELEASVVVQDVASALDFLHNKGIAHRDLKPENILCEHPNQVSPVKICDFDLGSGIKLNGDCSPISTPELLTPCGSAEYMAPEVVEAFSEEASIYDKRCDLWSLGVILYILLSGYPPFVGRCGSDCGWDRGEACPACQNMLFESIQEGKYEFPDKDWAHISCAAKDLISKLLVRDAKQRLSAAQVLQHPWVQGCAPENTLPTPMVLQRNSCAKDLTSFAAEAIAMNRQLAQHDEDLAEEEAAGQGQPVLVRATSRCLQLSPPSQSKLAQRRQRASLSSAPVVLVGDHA

[8] = molecular target: Mitogen-activated protein kinase 14 (Homo sapiens) (UniProt Q16539); test: Inhibition of p38alpha assessed as remaining enzyme activity at 3 uM relative to DMSO
Sequence of Mitogen-activated protein kinase 14 (Homo sapiens) (Q16539 whole entry): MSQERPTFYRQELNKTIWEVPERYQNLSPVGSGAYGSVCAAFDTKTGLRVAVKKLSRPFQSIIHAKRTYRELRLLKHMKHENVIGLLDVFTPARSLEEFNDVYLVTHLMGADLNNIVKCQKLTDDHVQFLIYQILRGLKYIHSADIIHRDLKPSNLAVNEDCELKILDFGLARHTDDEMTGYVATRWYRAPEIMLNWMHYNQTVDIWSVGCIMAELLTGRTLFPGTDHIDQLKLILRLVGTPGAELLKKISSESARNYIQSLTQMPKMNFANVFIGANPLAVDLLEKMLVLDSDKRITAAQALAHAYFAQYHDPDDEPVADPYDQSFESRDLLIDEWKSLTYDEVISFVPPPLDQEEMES

[9] = molecular target: Mitogen-activated protein kinase 15 (Homo sapiens) (UniProt Q8TD08); test: Inhibition of ERK8 assessed as remaining enzyme activity at 3 uM relative to DMSO
Sequence of Mitogen-activated protein kinase 15 (Homo sapiens) (Q8TD08 whole entry): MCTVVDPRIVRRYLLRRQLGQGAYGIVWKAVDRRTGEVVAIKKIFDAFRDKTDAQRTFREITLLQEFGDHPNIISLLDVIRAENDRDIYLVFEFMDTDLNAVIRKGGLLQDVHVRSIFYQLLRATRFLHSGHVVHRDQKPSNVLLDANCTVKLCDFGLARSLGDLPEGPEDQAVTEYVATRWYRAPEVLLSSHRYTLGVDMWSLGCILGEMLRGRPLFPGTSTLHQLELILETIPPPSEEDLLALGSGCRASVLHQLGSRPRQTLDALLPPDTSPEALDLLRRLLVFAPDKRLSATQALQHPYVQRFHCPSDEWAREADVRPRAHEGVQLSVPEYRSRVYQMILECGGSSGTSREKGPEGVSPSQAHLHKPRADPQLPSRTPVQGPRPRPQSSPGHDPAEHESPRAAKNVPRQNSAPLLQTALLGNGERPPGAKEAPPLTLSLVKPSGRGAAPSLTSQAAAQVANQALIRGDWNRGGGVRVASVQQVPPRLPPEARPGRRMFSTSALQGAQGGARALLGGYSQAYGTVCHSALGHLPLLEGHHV
Method in brief: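 Dundee kinase panel, radiometric: [γ-33P]ATP (800 cpm/pmol) at 5, 20 or 50 μM, at or below each kinase's ATP Km; 10 mM magnesium acetate; robotic, room temperature, 30 min. Reactions started with MgATP, stopped with orthophosphoric acid, spotted onto P81 filters. Inhibitor tested at a single concentration; mean % activity of duplicates relative to DMSO control.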

[10] = molecular target: Insulin receptor (Homo sapiens) (UniProt P06213); test: Inhibition of histidine-tagged IR assessed as remaining enzyme activity at 3 uM relative to DMSO
[11] = molecular target: Ribosomal protein S6 kinase beta-1 (Homo sapiens) (UniProt P23443); test: Inhibition of S6K1 assessed as remaining enzyme activity at 1 uM relative to DMSO
Sequence of Ribosomal protein S6 kinase beta-1 (Homo sapiens) (P23443 whole entry, looked up): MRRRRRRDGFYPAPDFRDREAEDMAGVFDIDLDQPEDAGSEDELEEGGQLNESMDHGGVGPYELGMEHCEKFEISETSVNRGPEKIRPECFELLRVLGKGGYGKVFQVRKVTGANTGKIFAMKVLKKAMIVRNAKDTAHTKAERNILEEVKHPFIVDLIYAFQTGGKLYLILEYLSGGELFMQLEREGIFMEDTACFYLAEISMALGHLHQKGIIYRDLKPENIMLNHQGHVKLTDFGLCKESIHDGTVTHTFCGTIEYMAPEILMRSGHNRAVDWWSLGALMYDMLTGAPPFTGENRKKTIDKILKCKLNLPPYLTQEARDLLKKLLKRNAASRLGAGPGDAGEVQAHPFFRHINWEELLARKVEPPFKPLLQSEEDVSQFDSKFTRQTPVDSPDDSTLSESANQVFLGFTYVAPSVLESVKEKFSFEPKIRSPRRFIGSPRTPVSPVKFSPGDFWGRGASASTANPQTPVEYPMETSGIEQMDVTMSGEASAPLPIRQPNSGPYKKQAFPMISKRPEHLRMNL

[12] = molecular target: Dual specificity tyrosine-phosphorylation-regulated kinase 1A (Homo sapiens) (UniProt Q13627); test: Inhibition of DYRK1A assessed as remaining enzyme activity at 1 uM relative to DMSO
[13] = molecular target: Eukaryotic elongation factor 2 kinase (Homo sapiens) (UniProt O00418); test: Inhibition of EF2K assessed as remaining enzyme activity at 1 uM relative to DMSO
Sequence of Eukaryotic elongation factor 2 kinase (Homo sapiens) (O00418 whole entry): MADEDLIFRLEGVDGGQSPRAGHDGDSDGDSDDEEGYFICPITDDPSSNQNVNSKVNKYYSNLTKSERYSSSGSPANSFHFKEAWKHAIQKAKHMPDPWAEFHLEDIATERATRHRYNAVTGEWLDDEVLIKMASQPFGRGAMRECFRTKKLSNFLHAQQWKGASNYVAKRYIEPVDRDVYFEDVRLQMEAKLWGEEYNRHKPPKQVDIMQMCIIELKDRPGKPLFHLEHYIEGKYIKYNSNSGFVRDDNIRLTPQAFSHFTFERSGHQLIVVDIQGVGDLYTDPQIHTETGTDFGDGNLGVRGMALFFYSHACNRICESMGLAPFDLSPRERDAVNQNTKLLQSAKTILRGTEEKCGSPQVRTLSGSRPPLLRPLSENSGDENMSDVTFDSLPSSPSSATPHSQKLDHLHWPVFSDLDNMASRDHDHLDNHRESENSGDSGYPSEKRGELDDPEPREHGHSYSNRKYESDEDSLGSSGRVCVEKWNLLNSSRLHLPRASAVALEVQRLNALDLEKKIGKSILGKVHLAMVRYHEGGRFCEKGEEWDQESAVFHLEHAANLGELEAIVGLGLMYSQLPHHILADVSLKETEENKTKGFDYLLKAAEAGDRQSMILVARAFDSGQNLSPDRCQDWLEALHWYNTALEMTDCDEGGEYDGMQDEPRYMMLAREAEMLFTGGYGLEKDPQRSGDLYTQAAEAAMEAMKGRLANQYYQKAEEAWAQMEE
Method in brief: (§2)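 Radiometric kinase assay run robotically at room temperature for 30 min, linear in time and enzyme. Conditions: 10 mM magnesium acetate, [γ-33P]ATP (800 cpm/pmol) at 5, 20 or 50 μM per kinase, at or below its ATP Km. Started with MgATP and stopped with orthophosphoric acid, then spotted on P81 filters. Reported as mean % activity of duplicates versus DMSO controls.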

[14] = molecular target: MAP/microtubule affinity-regulating kinase 3 (Homo sapiens) (UniProt P27448); test: Inhibition of MARK3 assessed as remaining enzyme activity at 1 uM relative to DMSO; method in brief: as §2
[15] = molecular target: Serine/threonine-protein kinase Sgk1 (Homo sapiens) (UniProt O00141); test: Inhibition of SGK1 assessed as remaining enzyme activity at 1 uM relative to DMSO
Sequence of Serine/threonine-protein kinase Sgk1 (Homo sapiens) (O00141 whole entry): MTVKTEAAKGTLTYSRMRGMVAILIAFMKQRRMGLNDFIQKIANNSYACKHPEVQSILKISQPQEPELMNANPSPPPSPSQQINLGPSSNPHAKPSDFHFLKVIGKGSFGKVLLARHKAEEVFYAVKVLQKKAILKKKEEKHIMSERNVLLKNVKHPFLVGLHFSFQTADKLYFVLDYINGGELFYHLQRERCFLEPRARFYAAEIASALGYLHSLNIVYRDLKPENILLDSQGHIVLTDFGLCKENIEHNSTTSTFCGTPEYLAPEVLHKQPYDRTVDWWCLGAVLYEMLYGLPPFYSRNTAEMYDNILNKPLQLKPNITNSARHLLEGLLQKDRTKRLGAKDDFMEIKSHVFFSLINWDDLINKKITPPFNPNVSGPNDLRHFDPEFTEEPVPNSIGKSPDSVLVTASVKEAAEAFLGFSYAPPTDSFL

[16] = molecular target: Vascular endothelial growth factor receptor 2 (Homo sapiens) (UniProt P35968); test: Binding affinity to VEGFR2 assessed as percentage of kinase remaining bound to the bead at 1 uM by T7 phage display based binding assay
Method in brief: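 Kinases expressed as T7 phage fusions (full-length for small kinases, catalytic domain for large). Phage mixed with an immobilized known kinase inhibitor on streptavidin magnetic beads plus test compound at a single 1 μM concentration. Ligand displacement from the ATP site was read by quantitative PCR as % kinase/phage still bead-bound versus DMSO control. Human kinases.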

[17] = molecular target: ALK tyrosine kinase receptor (Homo sapiens) (UniProt Q9UM73); test: Binding affinity to ALK assessed as percentage of kinase remaining bound to the bead at 1 uM by T7 phage display based binding assay
Method in brief: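 Competition binding assay run by a contract lab. Each kinase was expressed as a fusion to T7 phage, full-length for small kinases and catalytic domain for large ones. Phage were mixed with an immobilized known kinase inhibitor on streptavidin magnetic beads and with test compound at a single 1 μM. Kinase/phage still bound to the beads was quantified by qPCR and expressed as % of DMSO control.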

Sequence of Mitogen-activated protein kinase kinase kinase 11 (Homo sapiens) (Q16584 whole entry, looked up): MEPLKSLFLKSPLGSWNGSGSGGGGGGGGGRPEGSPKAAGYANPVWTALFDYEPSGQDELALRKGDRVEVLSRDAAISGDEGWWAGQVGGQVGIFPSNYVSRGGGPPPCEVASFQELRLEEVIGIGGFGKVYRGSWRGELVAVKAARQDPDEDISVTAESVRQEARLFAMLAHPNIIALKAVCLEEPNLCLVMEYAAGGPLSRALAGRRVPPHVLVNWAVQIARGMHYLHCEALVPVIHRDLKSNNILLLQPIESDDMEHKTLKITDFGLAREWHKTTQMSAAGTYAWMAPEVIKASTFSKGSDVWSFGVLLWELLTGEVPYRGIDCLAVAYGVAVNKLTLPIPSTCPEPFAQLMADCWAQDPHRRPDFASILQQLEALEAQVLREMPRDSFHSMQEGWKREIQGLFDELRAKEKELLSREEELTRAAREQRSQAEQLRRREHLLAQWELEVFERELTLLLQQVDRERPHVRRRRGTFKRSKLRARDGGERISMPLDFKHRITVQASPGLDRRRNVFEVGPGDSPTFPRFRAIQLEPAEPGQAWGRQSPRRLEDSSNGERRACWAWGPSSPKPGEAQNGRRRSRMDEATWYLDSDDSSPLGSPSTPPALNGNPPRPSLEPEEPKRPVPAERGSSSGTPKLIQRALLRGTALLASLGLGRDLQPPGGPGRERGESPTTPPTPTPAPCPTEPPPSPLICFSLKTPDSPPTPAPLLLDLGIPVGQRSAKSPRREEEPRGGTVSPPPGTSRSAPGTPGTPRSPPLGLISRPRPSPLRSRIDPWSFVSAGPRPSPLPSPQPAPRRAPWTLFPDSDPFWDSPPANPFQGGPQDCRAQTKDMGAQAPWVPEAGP

| Structure (SMILES) | Activity [1] [%] | IC50 (Ephrin type-B receptor 4 [2]) [nM] | Activity [3] [%] | Activity [4] [%] | IC50 (Ephrin type-B receptor 4 [5]) [nM] | Activity [6] [%] | Activity [7] [%] | Activity [8] [%] | Activity [9] [%] | Activity [10] [%] | Activity [11] [%] | Activity [12] [%] | Activity [13] [%] | Activity [14] [%] | Activity [15] [%] | Activity [16] [%] | Activity [17] [%] |
| --- | --- | --- | --- | --- | --- | --- | --- | --- | --- | --- | --- | --- | --- | --- | --- | --- | --- |
| COc1ccccc1-n1c(-c2ccccc2C)cn2c3c(=O)[nH]c(=O)n(C)c3nc12 | 136 | 47 | 102 | 96 | 180 | 92 | 85 | 87 | 109 | 103 |  |  |  |  |  |  |  |
| COc1ccccc1-n1c(-c2cc(O)ccc2C)cn2c3c(=O)[nH]c(=O)n(C)c3nc12 |  | 1.6 |  |  | 5 |  |  |  |  |  | 77 | 99 | 96 | 96 | 78 | 96 | 99 |
